Source: PMC2229441 (The Journal of General Physiology, 1998)
Like-named read-outs stand apart in the source and are kept apart here.

How the values were obtained:
patch-clamped mast cells = type: cell-based, rat
Summary of the method: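 Peritoneal mast cells from male Wistar rats (300–350 g), Percoll-purified, held in DMEM/F-12 with 2 mM glutamine at 37°C, 5% CO2. Test peptide is delivered through the patch pipette (IS 2 with 100 μM FURA-2 and EGTA buffering). Degranulation is tracked as membrane capacitance rise after patch rupture; delay is taken at 10% capacitance increase. [Ca2+]i is read from 340/380 nm ratios. Mean ± SEM (cells).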

PtX-treated mast cells = conditions: non–membrane-penetrating dyes; ref Wiesner et al., manuscript in preparation; cited from earlier work

For Nc1nc2c(ncn2[C@@H]2O[C@H](COP(=O)(O)OP(O)(O)=S)[C@@H](O)[C@H]2O)c(=O)[nH]1 [GDPβS], the “cells in which SP-induced exocytosis was inhibited” value (patch-clamped mast cells; 1 mM GDPβS applied together with 5 μM SP through the patch pipette) was “four of five”.

In the case of Nc1nc2c(ncn2[C@@H]2O[C@H](COP(=O)(O)OP(=O)(O)OP(O)(O)=S)[C@@H](O)[C@H]2O)c(=O)[nH]1 [GTPγS], the degranulation rate (patch-clamped mast cells; 2.5–5 μM, n = 25, mean ± SEM) is reported as 0.05 ± 0.005 pF/s, the degranulation rate (patch-clamped mast cells; 10–25 μM, n = 16, mean ± SEM) is reported as 0.15 ± 0.03 pF/s and the “shortest time delay, extrapolated to high concentrations” value (patch-clamped mast cells; extrapolation of curves of Fig. 7) is reported as “about 20 s”. For the same molecule, the “cells in which degranulation occurred” value (patch-clamped mast cells; intracellular application at similar concentrations as SP, IS 1) was 41 of 45 and the “membrane capacitance increase in degranulating cells” value (patch-clamped mast cells; intracellular application, IS 1, mean ± SEM (SP n = 31)) was 2.7 ± 0.1 fold.

For carboxyfluorescein, the “translocation into PtX-treated mast cells” value (PtX-treated mast cells) is given as “not translocated”.
